# Results pooled from the literature.
# Lines come from different studies, so protocols differ. pIC50: −log10 of the molar value.
# Somatostatin receptor type 2: Somatostatin receptor type 2 (Rattus norvegicus, UniProt P30680)
# PTPN9: Tyrosine-protein phosphatase non-receptor type 9 (PTPN9, Homo sapiens, UniProt P43378)
# DRD1: D(1A) dopamine receptor (DRD1, Homo sapiens, UniProt P21728)
# BCHE: Cholinesterase (BCHE, Equus caballus, UniProt P81908)
# Urease: Urease (Canavalia ensiformis, UniProt P07374)
# NTRK2: BDNF/NT-3 growth factors receptor (NTRK2, Homo sapiens, UniProt Q16620)
# PTPN11: Tyrosine-protein phosphatase non-receptor type 11 (PTPN11, Homo sapiens, UniProt Q06124)
# PTGS1: Prostaglandin G/H synthase 1 (PTGS1, Ovis aries, UniProt P05979)
# SIRT3: NAD-dependent protein deacetylase sirtuin-3, mitochondrial (SIRT3, Homo sapiens, UniProt Q9NTG7)
SMILES,target,test,test system,setting,pIC50
CC(=O)N1C[C@@H](CCN2CCC(c3c[nH]c4ccccc34)CC2)c2ccccc21,"Sodium-dependent serotonin transporter (SLC6A4, Homo sapiens, UniProt P31645)","ligand displacement, radioligand",,cell membranes,6.74
CNC(=O)c1cc(Oc2ccc(NC(=O)Nc3cc(C(C)(C)C)nn3-c3ccc4ncccc4c3)c(F)c2)ccn1,"Mitogen-activated protein kinase kinase kinase 20 (MAP3K20, Homo sapiens, UniProt Q9NYL2)","enzyme activity, inhibitor, mass spectrometry",,,7.92
C[C@@H](O)[C@@H]1NC(=O)[C@H](CCCCN)NC(=O)[C@@H](Cc2c[nH]c3ccccc23)NC(=O)[C@H](Cc2ccc(O)cc2)NC(=O)[C@@H](NC(=O)[C@@H](Cc2ccccc2)NC(=O)CCC(C(=O)O)N2CCN(CC(=O)O)CCN(C(CCC(=O)O)C(=O)O)CC2)CSSC[C@@H](C(=O)N[C@H](CO)[C@@H](C)O)NC1=O (some centres unmarked),Somatostatin receptor type 2,"ligand displacement, radioligand",,,7.47
C=CC(=O)Nc1cc(Nc2nccc(Nc3cc(Cl)c(F)cc3C(C)(C)O)n2)c(OC)cc1N1CC[C@@H](N(C)C)C1,"Cytochrome P450 2B6 (CYP2B6, Homo sapiens, UniProt P20813)","enzyme activity, inhibitor","human, liver microsomes",,< 4.52
CCOC(F)(F)c1nnc2cnc(-c3cnc(OCC(F)(F)F)c(F)c3)cn12,"Sodium channel protein type 8 subunit alpha (Scn8a, Mus musculus, UniProt Q9WTU3)","ion current, inhibitor, patch clamp",,,6.84
N[C@@H](Cc1ccc(C(F)(F)P(=O)(O)O)cc1)C(=O)O,PTPN9,"enzyme activity, inhibitor, absorbance",,,1.94
CN1CCN(c2ccc(Nc3ncc4cc(C#N)c(=O)n(C5CCCC5)c4n3)cc2)CC1,"Ribosomal protein S6 kinase alpha-3 (RPS6KA3, Homo sapiens, UniProt P51812)","enzyme activity, inhibitor",,,6.42
CCCOc1c(O)cc(Br)c2c1CN1CCc3cc(OCC(F)F)c(O)cc3[C@@H]1C2,DRD1,"cAMP, antagonist, TR-FRET",,,6.73
O=S1(=O)CCN(c2nccc(NCc3ccccc3)n2)CC1,BCHE,"enzyme activity, inhibitor",,,< 4.00
O=C1Nc2ccc(I)cc2/C1=C/c1cc(Br)c(O)c(Br)c1,"Ribosomal protein S6 kinase alpha-3, N-terminal kinase domain (RPS6KA3, Homo sapiens, UniProt P51812)","enzyme activity, inhibitor, FP",,,6.00
CC(=O)NO,Urease,"enzyme activity, inhibitor",,,4.69
CCN(CC)c1ccc(C=O)cc1,"Aldehyde dehydrogenase, dimeric NADP-preferring (ALDH3A1, Homo sapiens, UniProt P30838)","enzyme activity, inhibitor, absorbance",,,4.82
C[C@@H](N)COc1ccc(-c2cnc3ccc(N[C@H](C)c4cccc(F)c4)nn23)cc1,NTRK2,"enzyme activity, inhibitor",,,8.26
N[C@@H](Cc1ccccc1)C(=O)N[C@@H](Cc1ccccc1)C(=O)N[C@@H](CC(=O)O)C(=O)O,PTPN11,"enzyme activity, inhibitor, absorbance",,pH 7.4,3.94
O=Cc1ccc2[nH]ncc2c1,"Ribosomal protein S6 kinase alpha-3 (RPS6KA3, Homo sapiens, UniProt P51812, C436V)","enzyme activity, inhibitor",,,~3.46
CC1=C[C@@]2(C[C@H](C)[C@H]3CC=C(C)[C@@H](O[C@@H]4O[C@H](CO)[C@@H](O)[C@H](O)[C@H]4O)[C@@H]3O2)OC1=O,PTPN11,"enzyme activity, inhibitor",,,4.04
N[C@@H](Cc1ccccc1)C(=O)N[C@@H](CC(=O)O)C(=O)N[C@@H](Cc1ccccc1)C(=O)O,PTPN11,"enzyme activity, inhibitor, absorbance",,pH 7.4,4.01
COc1ccc(Nc2c(-c3ccc(S(C)(=O)=O)cc3)nc3cccc(C)n23)cc1,PTGS1,"enzyme activity, inhibitor, fluorescence",,,4.68
CN(CCCCNC(=O)c1cc2ccccc2[nH]1)[C@@H]1Cc2cccc3[nH]c(=O)n(c23)C1,DRD1,"ligand displacement, radioligand",,,< 5.04
C=C(NC(=O)[C@H](CCCCNC(=S)CCCCCCCCCCCCC)NS(C)(=O)=O)C(=O)N[C@@H](CCCNC(=N)N)C(N)=O,SIRT3,"enzyme activity, inhibitor",,,5.43
Cc1cc(-c2ccc(NC(=O)[C@H](CCCCNC(=O)CCN3C(=O)CC(SCC(=O)N[C@H](Cc4ccccc4)C(=O)N[C@H]4CSSC[C@@H](C(=O)N[C@H](C(=O)O)[C@@H](C)O)NC(=O)[C@H]([C@@H](C)O)NC(=O)[C@H](CCCCN)NC(=O)[C@@H](Cc5c[nH]c6ccccc56)NC(=O)[C@H](Cc5ccc(O)cc5)NC4=O)C3=O)NC(=O)CN3CCN(CC(=O)O)CCN(CC(=O)O)CCN(CC(=O)O)CC3)c(C)c2)ccc1N=Nc1ccc2c(S(=O)(=O)O)cc(S(=O)(=O)O)c(N)c2c1O (some centres unmarked),Somatostatin receptor type 2,ligand displacement,,,8.04
C=C(NC(=O)[C@H](CCCCNC(=S)NCCCCCCCCCCCC)NS(C)(=O)=O)C(=O)N[C@@H](CCCNC(=N)N)C(N)=O,SIRT3,"enzyme activity, inhibitor",,,5.54
Cc1ccc(Nc2c(-c3ccc(S(C)(=O)=O)cc3)nc3cc(C)ccn23)cc1,PTGS1,"enzyme activity, inhibitor, fluorescence",,,4.47
CC1Cc2ccccc2N1C(=O)NCCCCN(C)[C@@H]1Cc2cccc3[nH]c(=O)n(c23)C1 (mixture of isomers),DRD1,"ligand displacement, radioligand",,,< 5.00
O=[N+]([O-])c1ccc(NC(=S)N2CCc3ccccc3C2)c(Cl)c1,Urease,"enzyme activity, inhibitor, absorbance",,,4.59
CC(=O)N1CCN(c2nccc(NCc3ccccc3)n2)CC1,BCHE,"enzyme activity, inhibitor",,,< 4.00
CCN(CC)CCCC[C@H](NC(=O)[C@H](CC(C)C)NC(=O)[C@H](C)NC(=O)[C@H](Cc1ccccc1)NC(=O)c1ccc(C(C)(C)C)cc1)C(=O)N[C@@H](CO)C(=O)OC,"Chromobox protein homolog 8 (Homo sapiens, UniProt Q9HC52)","ligand displacement, TR-FRET",,,6.25
COc1ccc2c(c1OCc1ccc(OC(F)(F)F)cc1)C[C@@H](C(=O)O)N(c1nc3ccc(F)cc3o1)C2,"Type-2 angiotensin II receptor (AGTR2, Homo sapiens, UniProt P50052)","cell-free assay, TR-FRET",,,6.80
Cc1cc(Nc2cc(CN3CCOCC3)c3nc(C)c(Cc4ccc(Cl)cc4F)n3n2)n[nH]1,NTRK2,"enzyme activity, inhibitor, TR-FRET",,,7.02
Cc1ccc(NC(=O)c2ccc(C)c(C(F)(F)F)c2)cc1C#Cc1nn(C2CCC(O)CC2)c2ncnc(N)c12 (centres unmarked),NTRK2,"enzyme activity, inhibitor, radiometric",,,6.05
O=C(O)C(=O)CC(=O)c1cccc(N(Cc2ccccc2)Cc2ccccc2)c1,PTPN11,"enzyme activity, inhibitor, absorbance",,pH 7,4.07
Cc1c(Br)cc(NC(=O)C(c2ccccc2)S(=O)(=O)O)cc1Br (centres unmarked),PTPN9,"enzyme activity, inhibitor, absorbance",,,< 3.70
[O-][S+]1CCN(c2nccc(NCc3ccccc3)n2)CC1,BCHE,"enzyme activity, inhibitor",,,< 4.00
O=C(NCCc1ccc(OP(=O)(O)O)c(OP(=O)(O)O)c1)OCC1c2ccccc2-c2ccccc21,"Signal transducer and activator of transcription 5A, SH2 (Homo sapiens, UniProt P42229)","ligand displacement, FP",,,4.49
CC(C)(C)n1nc(-c2cnc3cc(OC4CC4)ccc3c2)c(C(N)=O)c1N,"Calcium/calmodulin-dependent protein kinase type 1D (CAMK1D, Homo sapiens, UniProt Q8IU85)",cell-free assay,,,< 5.00
